# Experimental data: PubChem BioAssay
# A number with no mark means an inactive call. Results filed as inconclusive are left out. Active and inactive are the calls of the source.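 The calls were made as follows, unless noted: active = inhibition over a set limit, the all-compound mean plus 3 SD, in both replicate runs; inconclusive = over that limit in just one replicate run; inactive = at or under that limit in both runs.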
# Assays:
# [1] = OD615 S. cerevisiae growth inhibition, permissive medium, pilot counter-assay, permissive growth control for S. cerevisiae lifespan shortening project (AID 705;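 active = growth inhibition above 25% in both replicates, a cutoff set 3 SD above the mean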); conditions: OD615, 24 h, at 10 µM, active compounds read high
# In short: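 Timing: 24 h exposure, 30 °C / Material: Saccharomyces cerevisiae strain carrying genetically modified DeaD replicative-lifespan system / Signal: OD at 615 nm / Compound: 10 µM single dose, 0.25% DMSO / Medium: SC raffinose/galactose permissive medium / Evaluation: reduction in yeast growth (OD615)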
# [2] = Restrictive medium S. cerevisiae growth inhibition, OD615, pilot screen of yeast lifespan reduction project, restrictive growth control (AID 706;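 active = growth inhibition above a set limit, 3 SD over mean compound inhibition, in both replicates, cut at about 43% in these data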;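 also: modified DeaD lifespan yeast strain shifted to restrictive glucose medium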); conditions: OD615, 48 h, at 10 µM, active compounds read high
# In short: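 System: Engineered S. cerevisiae DeaD strain | Detection: OD615 | Buffer or medium: CSMM-D glucose medium | Doses: 10 µM compound, 0.25% DMSO | Timing: 4 h pre-growth plus 48 h compound exposure, 30 °C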
# [3] = viability gain of MRP-1-high H69AR cells under doxorubicin, pilot screen, MRP-1 activator project, CellTiter-Glo, duplicate (AID 807;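 active = viability increase at or above a cutoff of the median across tested compounds plus 3 SD, cut at about 8.5% in these data, passing the limit was not always enough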;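 also: compound pretreatment 18-22 h then 72 h combined with doxorubicin; 0% = doxorubicin alone and 100% = vehicle without doxorubicin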); conditions: H69AR viability with doxorubicin, CellTiter-Glo luminescence; at 10 µM; active compounds read high
# [4] = growth suppression of beta-catenin knockout HCT116, pilot screen, human colon tumor cells (AID 823;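 active = cell viability at or below a set limit in both duplicate runs, the limit being the all-compound median minus 4 SD, cut at about 23% in these data, passing the limit was not always enough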;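 also: 0% = wells killed by 20 µM Hyamine and 100% = untreated DMSO cell wells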); conditions: CellTiter-Glo, 60 h, at 10 µM, active compounds read low
# [5] = growth suppression of PTEN-deleted HCT116, pilot screen, cell-based, HCT116 clonal line, CellTiter-Glo (AID 824;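 active = viability at or below 27.92% in each of two runs, the all-compound median minus 4 SD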;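 also: 0% = 20 µM Hyamine control and 100% = vehicle cell control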); conditions: 60 h, at 10 µM, active compounds read low
# [6] = inhibitors of the yeast RAM network, pilot screen, dse1pr::URA3 reporter, 5-FOA selection (AID 869);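 also: 0% = DMSO wells with no growth and 100% = 10 µM 1-NA-PP1 with full growth; RAM network block rescues cells from 5-FOA so hits raise OD615 growth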; conditions: S. cerevisiae dse1pr::URA3 5-FOA growth, OD615, 2 d; at 10 µM; active compounds read high; strain carries analog-sensitive mutant Cbk1 kinase
# [7] = RAM signaling pathway blockade in yeast – S. cerevisiae, Pdr1DBD-CYC8 efflux-inhibited sensitized strain, primary screen (AID 1298;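 active = RAM network inhibition above 8.4% in each of two replicates, 3 SD over the compound average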;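 also: 0% = DMSO untreated cells without growth and 100% = 10 µM 1-NA-PP1 full growth; higher means more yeast growth rescued from 5-FOA killing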); conditions: S. cerevisiae cbk1-as DSE1-URA3 strain, 5-FOA growth OD615, 2 d; at 50 µM; active compounds read high
SMILES,growth inhibition [1] [%],growth inhibition [2] [%],viability increase [3] [%],viability [4],viability [5],inhibition [6] [%],RAM network inhibition [7] [%]
Oc1c(C(c2cccc(F)c2)N2CCN(Cc3ccccc3)CC2)sc2ncnn12 (configuration not stated),-6.58,3.16,-0.83,87.7%,80.7%,0.05,-2.27
COc1ccc(C2c3c(oc4ccc(F)cc4c3=O)C(=O)N2CCN2CCOCC2)cc1OC (configuration not stated),-0.77,4.3,-1.12,107%,108%,0.315,2.7
CCn1c(N2CCC(C)CC2)nc2c1c(=O)n(C)c(=O)n2C,-10.5,1.69,-0.88,92.9%,85%,1.12,0.06
O=C1c2ccccc2C(O)N1CCN1CCOCC1 (configuration not stated),-0.105,-6.41,-1.24,94.5%,101%,2.64,1.95
O=C(CSc1nnc(-c2ccccn2)n1Cc1ccco1)c1ccc(Cl)cc1,1.63,23.2,-2.56,85.8%,82%,2.6,4.4
CCCCOc1cccc(C2(C(=O)O)CCCC2)c1,-6.28,4.47,-1.49,99%,94.5%,1.21,4.01
Cc1cc(N2CCOCC2)cc(C)[n+]1[O-],-2.4,-2.99,-1.54,89.5%,93.2%,-0.115,1.76
O=C(O)COc1ccc2c(c1)OCCO2,-7.81,-2.33,0.55,99.2%,107%,1.04,-0.47
O=c1c2cc(-c3ccccc3)sc2ncn1/N=C/c1ccco1,-7.51,0.525,-2.49,96.6%,82%,1.5,5.9
CC(=O)C1(O)C(C)CC2C3CCC4CC(O)CCC4(C)C3=CCC21C (configuration not stated),-8.11,-5.04,-1.36,97.2%,90.2%,0.305,9.58
CCN(CC)c1ccc(C=Nc2ccc(C#N)cc2)c(O)c1,-18.8,-19.5,-0.93,99.4%,96.3%,1.43,5.13
CC(/C=C/c1ccccc1)=N/O,-2.33,2.71,0.26,98.3%,106%,-0.595,4.55
CCS(=O)(=O)N1CCN(Cc2nc3ccccc3c(=O)[nH]2)CC1,-12.6,-14.4,0.44,97.5%,91.8%,1.33,6.05
COC(=O)c1cccc(NC(=O)C(C)N2C(=O)c3ccccc3C2=O)c1 (configuration not stated),-16.2,10.2,-1.25,93.4%,106%,1.77,2.77
COc1cc(C(=O)Nc2cc(-c3nc4cc(C)ccc4o3)ccc2C)cc(OC)c1OC,3.69,8.25,-2.34,97%,95.2%,0.43,-0.15
COc1ccc(-c2cc(C(F)F)n3ncc(C(=O)NCCCN4CCCC4=O)c3n2)cc1,-3.45,-7.12,-4.32,78.5%,73.5%,-0.515,3.32
CCOc1ccccc1NC(=O)CSc1nnc(Cn2c(=O)sc3ccccc32)n1C,-8.96,9.08,-2.73,91.5%,92%,1.48,2.49
CCOC(=O)c1[nH]c(=O)[nH]c1CSc1nc(C)cc(C)n1,-4.23,7.25,-3.65,102%,96.9%,0.985,5.37

SMILES,growth inhibition [1] [%],growth inhibition [2] [%],viability increase [3] [%],viability [4],viability [5],inhibition [6] [%],RAM network inhibition [7] [%]
CCOc1cccc(C2c3c(oc4ccccc4c3=O)C(=O)N2c2ccccn2)c1 (configuration not stated),-1.86,-9.72,-2.2,95.6%,93.9%,0,2.56
CCOCCn1c(CN2CCC(C)CC2)nc2c1c(=O)n(C)c(=O)n2C,7.15,-2.44,-1.22,91.8%,91.5%,0.02,-0.56
Nc1nc(SCc2ccc(Cl)cc2)ns1,10.4,7.05,1.03,98.4%,89.2%,0.695,0.78
CC(=O)c1ccc(NC(=O)CSc2nc3nc(C)cc(C)n3n2)cc1,-20.6,-8.37,-1.88,101%,93.9%,2.34,2.78
O=C1c2oc3ccccc3c(=O)c2C(c2cccc(O)c2)N1CCCN1CCOCC1 (configuration not stated),-8.79,-7.73,-0.83,102%,102%,0.37,2.79
CCOC(=O)C1=C(CS(=O)(=O)c2ccccc2)NC(=O)NC1c1ccccc1OCC (configuration not stated),-15.1,-5.42,0.13,98.7%,101%,2.07,-0.04
COc1ccc(S(=O)(=O)Cc2ccc(C(=O)NCc3cccnc3)o2)cc1,-4.57,-10.1,-5,88.2%,84%,1,3.45
COc1ccc(N2CCN(C3CC(=O)N(C)C3=O)CC2)cc1 (configuration not stated),-3.33,2.79,-0.79,103%,100%,1.95,4.13
CC1(C)Cc2c(sc3nc(-c4cccs4)n(N)c(=O)c23)CO1,-10.5,18.5,-6.5,42.1%,45.5%,0.19,1.7
COCCn1c(SCC(=O)Nc2ccccc2)nc2c1c(=O)[nH]c(=O)n2C,1.17,-4.34,1.21,102%,95.5%,1.67,1.25
COc1cccc2c1N1C(=O)c3c(C(=O)O)cccc3C1CC2(C)C (configuration not stated),-15.2,-18.1,-2.18,108%,98.9%,4.54,2.74
Cc1cc2cc(CCNC(=O)c3c(-c4ccccc4Cl)noc3C)c(=O)[nH]c2cc1C,-14.1,-2.13,-3.71,94.9%,94.7%,1.85,3.43
CCc1ccc(-c2nc(C(N)=O)c3[nH]c(=O)n(-c4ccccc4OC)c3n2)cc1,-5.67,-2.13,-8.43,15.6% (active),24% (active),2.18,10.7
COc1ccc(C(=O)N2CCN(C(=O)c3ccco3)CC2)cc1,1.98,6.93,-2.64,100%,98.8%,1.56,4.49
CCc1cc2c(=O)n(N)c(CCC(=O)O)nc2s1,-14.9,-3.94,-1.37,100%,96.1%,0.425,8.13
COc1cccc(-n2c(Cc3cc(=O)[nH]c(=O)[nH]3)nnc2SCC(=O)N2CCCCC2)c1,-2.5,-0.925,-1.49,112%,96.8%,1.77,5.28
COc1ccc(C)cc1NC(=O)CN1C(=O)c2ccccc2S1(=O)=O,6.31,10.8,-2.12,102%,94.4%,3.04,4.58
Cc1cccc(OCCn2c(=O)n(C)c3ccccc32)c1,-9.27,-5.27,-2.39,85.3%,83%,0.755,0.1
